The list is not random: actives were taken first. Their share in the collection is about 3.1%.
DENV2 CPE rescue: inhibitors of DENV2 cytopathic effect, primary screen, cell-based, plate reader, single concentration; DENV2-infected cells, cytopathic effect rescue; CPE inhibition, % at 9.99 µM; 1.7% of 350,000 active; in the data active means CPE inhibition above about 20%, passing the limit was not always enough; inconclusive means no clear call, values can overlap the other calls; tested in BHK-21 cells;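 further: 0% = median of neutral control wells and 100% = median of positive control wells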
Ecoli rRNA inh: reduced GFP signal of wild-type E. coli, primary screen, bacterial rRNA inhibitor project, GFP/RFP fluorescence, OD600, single point; E. coli WT GFP vs humanized-ribosome RFP mutants, 24 h; active compounds read low; DMSO median 0, no signal -100; GFP signal change (wild-type ribosome), % (concentration not given with the values); 1.6% of 350,000 active; AID 720706, 2013;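 active means significant combined selectivity score with lowered wild-type GFP, culture density cut under 30%, mutant RFP and density less affected; inactive means any of these conditions unmet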
E-sel inducer: E-selectin induction in HUVECs, primary screen, imaging, HUVEC, immunofluorescence imaging, single point | activation, % at 7.58 µM | normalized: neutral wells 0, TNF-alpha wells 100 | P16581 | AID 686992, 2013 | 0.37% of 260,000 active;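 active means mean E-selectin-positive cell signal at least 10% of the positive control, reached in at least 60% of replicates, without over 20% cell loss; inconclusive means no rule given, readout overlaps actives, possibly toxicity-flagged; inactive means the rest, including those meeting only one limit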
Target sequence (P16581 whole entry, looked up): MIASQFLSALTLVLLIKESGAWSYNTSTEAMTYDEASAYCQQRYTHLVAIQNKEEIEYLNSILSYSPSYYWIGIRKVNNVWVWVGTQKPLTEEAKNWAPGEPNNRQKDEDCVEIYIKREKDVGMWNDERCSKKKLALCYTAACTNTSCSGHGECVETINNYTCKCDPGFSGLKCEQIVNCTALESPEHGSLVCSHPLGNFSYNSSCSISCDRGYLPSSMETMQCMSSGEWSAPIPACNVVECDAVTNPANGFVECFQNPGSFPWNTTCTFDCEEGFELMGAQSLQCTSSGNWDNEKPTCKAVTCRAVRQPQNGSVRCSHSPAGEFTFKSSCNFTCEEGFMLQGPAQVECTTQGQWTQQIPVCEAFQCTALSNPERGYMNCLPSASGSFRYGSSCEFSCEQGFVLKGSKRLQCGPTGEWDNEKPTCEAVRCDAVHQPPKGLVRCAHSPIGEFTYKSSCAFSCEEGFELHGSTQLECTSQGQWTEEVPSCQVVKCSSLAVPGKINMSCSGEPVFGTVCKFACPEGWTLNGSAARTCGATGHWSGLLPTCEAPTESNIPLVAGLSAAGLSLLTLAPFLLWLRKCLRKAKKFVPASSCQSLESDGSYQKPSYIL
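Read-out: % PE-positive cells | Test system: HUVEC | Doses: One compound dose added by pin transfer | Buffer or medium: EGM-2 over gelatin coat | Signal: Immunofluorescence imaging | Benchmarks: TNF-alpha, DMSO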
Cneo AK release: Cryptococcus neoformans cell lysis inducers, primary screen, AK release luminescence, single concentration; C. neoformans lysis, adenylate kinase release luminescence, 4 h; normalised: neutral wells 0, clomiphene wells 100; lysis activity, % at 15 µM; 0.2% of 360,000 active;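 active means mean lysis activity across replicates of at least 80%, whatever share of replicates individually reach that level; inactive means mean lysis activity below 80%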
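Signal: Adenylate kinase release luminescence | Assay system: Log-phase Cryptococcus neoformans yeast cells | Input: Cells at 5 × 10^6 per mL | Buffer or medium: Fresh YPD growth medium | Compound: Single dose | Schedule: Static 4 h at 37 °C with compound, 1 h detection | Controls: Clomiphene | Read-out: Luminescence rise reflecting yeast cell lysis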
miR-122 sensor: miR-122 Renilla sensor signal increase in Huh7, primary screen, miR-122 inhibitor project, cell-based, single point, plate reader. Huh7 miR-122 Renilla luciferase sensor, 48 h; neutral wells = 0, positive control = 100. AID 602342, 2012. 0.3% of 340,000 active. activation (reporter increase), % at 12.5 µM;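 active means mean replicate activation score at least 90 and every replicate individually at or above 90; inconclusive means only one of the two criteria met; inactive means neither criterion met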;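 further: higher luciferase means less miR-122 activity so hits act as miR-122 inhibitors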
Numbers without * were called inactive; u = inconclusive; x = not tested or not shown; [ ] = dose if it differs, or a comment.

SMILES	DENV2 CPE rescue	Ecoli rRNA inh	E-sel inducer	Cneo AK release	miR-122 sensor
Clc1ccc2[nH]cc(-c3nnnn3-c3ccccc3)c2c1	x	x	x	-1	32
O=C(O)/C=C/c1ccc(OCc2cccc(F)c2)cc1	-2	-22*	-2	-2	4
COc1ccc(CNCc2cccc(Oc3ccccc3)c2)cc1	1	-25*	4	12	0
CN(C(=O)c1ccc(Cl)cc1)c1ccc(OCC(=O)Nc2cc(C(=O)O)ccc2Cl)cc1	-2	-7	0	x	x
O=C(CN1C(=O)c2ccccc2S1(=O)=O)NCCSCc1c(F)cccc1Cl	0	-30*	x	-1	1
Cc1ccc(N(CCC(=O)O)S(=O)(=O)c2ccccc2)cc1	x	x	0	x	x
Cc1ccc(S(=O)(=O)N(C)C[C@H]2Oc3ccc(NC(=O)Nc4ccc(C(F)(F)F)cc4)cc3C(=O)N([C@H](C)CO)C[C@H]2C)cc1	44*	2	1	-1	u
C[C@H]1CCCCO[C@@H](CN(C)S(=O)(=O)c2cccs2)[C@@H](C)CN([C@@H](C)CO)C(=O)c2cc(N(C)C)ccc2O1	x	-6	0	x	-7[16.7 µM]
Cn1cnc(S(=O)(=O)N[C@@H]2C=C[C@H](CC(=O)N3CCN(c4ccccc4)CC3)O[C@@H]2CO)c1	94*	4	0	x	x
O=C(C[C@H]1C=C[C@@H](NC(=O)C2CCOCC2)[C@H](CO)O1)NCC1CCCCC1	-3	-6	0	0	x
C[C@H]1CN([C@@H](C)CO)C(=O)c2cc(C3=CCCC3)cnc2O[C@H]1CN(C)C(=O)C1CCOCC1	12	0	0	-2	-3[16.7 µM]
C[C@H]1CN([C@@H](C)CO)C(=O)c2cc(C#Cc3ccccc3F)cnc2O[C@H]1CN(C)C(=O)C1CCOCC1	-11	3	0	-2	-1[16.7 µM]
NS(=O)(=O)c1cccc(NC(=O)c2cncc(Br)c2)c1	-3	-4	0	1	1
COc1ccc(OC)c(S(=O)(=O)Nc2ccc3oc4c(c3c2)C(=O)CCC4)c1	x	x	x	-1	165*
CN(C)c1cccc(C(=O)OCC(=O)N2CCc3ccccc3C2)c1	0	-30*	x	x	x
Nc1nc(-c2ccc([N+](=O)[O-])cc2)cc(=O)[nH]1	133*	x	x	6	-4
COc1ccc2c(-c3ccccc3)cc(SCC(=O)NC(N)=O)nc2c1	-1	20	1	x	2
Oc1cccc(CN2CCN(c3ncc(Cc4ccccc4)cn3)CC2)c1	-8	-9	0	x	x
Fc1ccc(-n2cc(-c3ccccc3)c3c(N4CCOCC4)ncnc32)cc1	3	-24*	0	x	x
C[C@@H]1CN([C@@H](C)CO)C(=O)c2cc(NC(=O)Cc3ccccc3)ccc2O[C@@H](C)CCCCO[C@@H]1CN(C)Cc1ccc2c(c1)OCO2	7	2	0	1	-4[16.7 µM]
C[C@H]1CN([C@@H](C)CO)C(=O)CCCn2cc(nn2)CO[C@@H]1CN(C)C(=O)Nc1cccc2ccccc12	0	-8	0	8	-3
COCCNC(=O)C1CCCN(C(=O)c2cc(C)n(C(C)(C)C)n2)CC1 (stereo not drawn)	-2	-2	x	5	-4
CC(=O)NC12CC3CC(C1)CC(C(=O)Nc1nccs1)(C3)C2	x	x	x	-1	0
CCCOc1ccc(N2C(=O)CC(SCCc3nc4ccccc4[nH]3)C2=O)cc1 (stereo not drawn)	x	-31*	5	x	x
O=C(Nc1cccc(C(=O)O)c1)/C(=C\C=C\c1ccccc1)NC(=O)c1ccccc1	5	-19*	x	x	-7
